Here are results for 4 compounds from ChEMBL document CHEMBL1933030, “Conjugation of spermine enhances cellular uptake of the stapled peptide-based inhibitors of p53-Mdm2 interaction” (Bioorg Med Chem Lett, 2011).

Data set [1] concerns the target Tumour suppressor p53/oncoprotein Mdm2 (Homo sapiens, UniProt Q00987). Put plainly: Inhibition of p53-MDM2 interaction by ELISA. The class given is protein assay.
The subject of another data set is HeLa. Put plainly: Cellular uptake in human HeLa cells at 10 uM after 2 hrs by FACS analysis relative to control. The class given is ADME, cell-based. In outline:
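HeLa cells were exposed to fluorescein-labelled peptides at 10 μM and analysed by flow cytometry (FACS). Uptake was read as mean cellular fluorescence, shown as representative histograms, and normalized for comparison between peptides.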

Sequence of Tumour suppressor p53/oncoprotein Mdm2 (P04637 whole entry): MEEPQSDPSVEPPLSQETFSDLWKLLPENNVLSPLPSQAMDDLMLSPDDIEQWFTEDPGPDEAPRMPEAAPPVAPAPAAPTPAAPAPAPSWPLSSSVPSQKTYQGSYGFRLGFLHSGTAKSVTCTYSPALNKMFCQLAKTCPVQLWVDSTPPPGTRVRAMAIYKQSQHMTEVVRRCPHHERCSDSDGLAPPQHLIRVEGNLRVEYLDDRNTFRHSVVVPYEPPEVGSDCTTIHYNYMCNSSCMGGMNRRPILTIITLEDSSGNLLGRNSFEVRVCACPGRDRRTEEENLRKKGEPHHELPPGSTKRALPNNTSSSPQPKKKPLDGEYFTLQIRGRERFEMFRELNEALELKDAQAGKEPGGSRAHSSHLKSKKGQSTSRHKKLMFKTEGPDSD
Sequence of Tumour suppressor p53/oncoprotein Mdm2 (Q00987 whole entry): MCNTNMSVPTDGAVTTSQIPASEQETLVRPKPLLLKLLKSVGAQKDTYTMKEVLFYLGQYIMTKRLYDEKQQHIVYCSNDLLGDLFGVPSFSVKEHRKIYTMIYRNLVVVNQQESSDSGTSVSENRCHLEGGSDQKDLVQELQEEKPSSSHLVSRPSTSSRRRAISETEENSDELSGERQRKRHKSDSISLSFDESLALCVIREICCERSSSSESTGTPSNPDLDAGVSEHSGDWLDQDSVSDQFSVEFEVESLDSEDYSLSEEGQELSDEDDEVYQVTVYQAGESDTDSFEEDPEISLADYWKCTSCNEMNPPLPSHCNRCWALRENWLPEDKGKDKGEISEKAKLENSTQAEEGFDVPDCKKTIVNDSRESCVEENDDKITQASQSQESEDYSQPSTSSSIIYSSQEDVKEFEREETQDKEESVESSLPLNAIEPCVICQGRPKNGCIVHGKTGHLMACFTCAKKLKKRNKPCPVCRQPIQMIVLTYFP

For `CC(=O)N[C@@H](CC(C)C)C(=O)N[C@H](C(=O)N[C@@H](Cc1ccccc1)C(=O)N[C@@H](CS)C(=O)N[C@@H](Cc1cnc[nH]1)C(=O)N[C@@H](Cc1ccc(O)cc1)C(=O)N[C@@H](Cc1c[nH]c2ccccc12)C(=O)N[C@@H](C)C(=O)N[C@@H](CCC(N)=O)C(=O)N[C@@H](CC(C)C)C(=O)N[C@@H](CS)C(=O)N[C@@H](CO)C(N)=O)[C@@H](C)O`, in data set [1], 57 nM corresponded to half-maximal inhibition (IC50).

Turning to `CC(=O)N[C@@H](CC(C)C)C(=O)N[C@H](C(=O)N[C@@H](Cc1ccccc1)C(=O)N[C@H](CS)C(=O)N[C@@H](Cc1cnc[nH]1)C(=O)N[C@@H](Cc1ccc(O)cc1)C(=O)N[C@@H](Cc1c[nH]c2ccccc12)C(=O)N[C@@H](C)C(=O)N[C@@H](CCC(N)=O)C(=O)N[C@@H](CC(C)C)C(=O)N[C@@H](CS)C(=O)N[C@@H](CO)C(N)=O)[C@@H](C)O`, the IC50 in data set [1] is 13 nM. This IC50 lies about 4.4-fold lower than the previous one.

On to `CC(C)C[C@H](NC(=O)CCCCCNC(=O)c1ccccc1-c1c2ccc(=O)cc-2oc2cc(O)ccc12)C(=O)N[C@H](C(=O)N[C@@H](Cc1ccccc1)C(=O)N[C@@H](CS)C(=O)N[C@@H](Cc1cnc[nH]1)C(=O)N[C@@H](Cc1ccc(O)cc1)C(=O)N[C@@H](Cc1c[nH]c2ccccc12)C(=O)N[C@@H](C)C(=O)N[C@@H](CCC(N)=O)C(=O)N[C@@H](CC(C)C)C(=O)N[C@@H](CS)C(=O)N[C@@H](CO)C(N)=O)[C@@H](C)O`, for which the Drug uptake in the data set on HeLa worked out at 4.5%. Compound `CC(C)C[C@H](NC(=O)CCCCCNC(=O)c1ccccc1-c1c2ccc(=O)cc-2oc2cc(O)ccc12)C(=O)N[C@H](C(=O)N[C@@H](Cc1ccccc1)C(=O)N[C@H](CS)C(=O)N[C@@H](Cc1cnc[nH]1)C(=O)N[C@@H](Cc1ccc(O)cc1)C(=O)N[C@@H](Cc1c[nH]c2ccccc12)C(=O)N[C@@H](C)C(=O)N[C@@H](CCC(N)=O)C(=O)N[C@@H](CC(C)C)C(=O)N[C@@H](CS)C(=O)N[C@@H](CO)C(N)=O)[C@@H](C)O` yielded a Drug uptake with HeLa of 3.3%.
